In ChEMBL document CHEMBL5724801, “EUbOPEN Chemogenomics Library - Multiplex” (2024):
“And” between values parts separate entries of the source, which are not always exact repeats. Equal values may be shown once.

System: U2OS
Test: Multiplex assay against U2OS
Type: toxicity, cell-based
Conditions: human
How it was run: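 Phenotypes for tubulin, mitochondrial mass and membrane permeability are expressed as per cents of healthy-nucleus cells. Cells were stained live at seeding with Hoechst33342, BioTracker Green Microtubule Cytoskeleton Dye, MitoTracker Red and Annexin V Alexa Fluor 680, then imaged after compound addition on a CQ1 microscope at 37°C and 5% CO2. Machine-learning gating in CellPathfinder separated Hoechst high-intensity objects from normal cells, divided normal cells by nuclear state (healthy, pyknosed, fragmented) and divided pyknosed cells into mitotic or apoptotic.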

[1] = 12 h, 1 µM, compound concentration 1 uM
[2] = 12 h, 10 µM, compound concentration 10 uM
[3] = 24 h, 1 µM, compound concentration 1 uM
[4] = 24 h, 10 µM, compound concentration 10 uM
[5] = 48 h, 1 µM, compound concentration 1 uM
[6] = 48 h, 10 µM, compound concentration 10 uM

In the case of O=C(CCCc1ccccc1)Nc1nc2ccccc2c(=O)s1, the “Population Apoptotic (%)” value [1] is reported as 92% and 55%, the “Population Fragmented Nuclei (%)” value [1] is reported as 26% and 17% and the “Population Healthy Nuclei (%)” value [1] is reported as 64% and 74%. The “Population Hoechst High Intensity Objects (%)” value [1] was 2% and 0%, the “Population Membrane Permeable-Phenotype (%)” value [1] was 4% and 7% and the “Population Mitochondria Different-Phenotype (%)” value [1] was 2% and 3%. The “Population Normal (%)” value [1] was 97% and 100%, the “Population Pyknosed Nuclei (%)” value [1] was 9% and 7% and the “Population Tubulin-Different-Phenotype (%)” value [1] was 1% and 2%. The “Total Cell Count” value [1] was 274 and 113, the “Population Apoptotic (%)” value [2] was 72% and 100% and the “Population Fragmented Nuclei (%)” value [2] was 31% and 20%. For the same compound, the “Population Healthy Nuclei (%)” value [2] was 58% and 67%, the “Population Hoechst High Intensity Objects (%)” value [2] was 2% and 4% and the “Population Membrane Permeable-Phenotype (%)” value [2] was 2% and 7%. For the same compound, the “Population Mitochondria Different-Phenotype (%)” value [2] was 0% and 6%, the “Population Normal (%)” value [2] was 97% and 95% and the “Population Pyknosed Nuclei (%)” value [2] was 9% and 11%. For the same compound, the “Population Tubulin-Different-Phenotype (%)” value [2] was 1% and 6%, the “Total Cell Count” value [2] was 270 and 101 and the “Population Apoptotic (%)” value [3] was 79% and 84%. For the same compound, the “Population Fragmented Nuclei (%)” value [3] was 22% and 17%, the “Population Healthy Nuclei (%)” value [3] was 68% and 73% and the “Population Hoechst High Intensity Objects (%)” value [3] was 1% and 0%. The “Population Membrane Permeable-Phenotype (%)” value [3] was 4% and 8%, the “Population Mitochondria Different-Phenotype (%)” value [3] was 2% and the “Population Mitotic Cells (%)” value [3] was 20% and 15%. For the same compound, the “Population Normal (%)” value [3] was 98% and 100%, the “Population Pyknosed Nuclei (%)” value [3] was 9% and the “Population Tubulin-Different-Phenotype (%)” value [3] was 2% and 3%. The “Total Cell Count” value [3] was 325 and 141, the “Population Apoptotic (%)” value [4] was 86% and 100% and the “Population Fragmented Nuclei (%)” value [4] was 25% and 19%. The “Population Healthy Nuclei (%)” value [4] was 65% and 71%, the “Population Hoechst High Intensity Objects (%)” value [4] was 2% and 1% and the “Population Membrane Permeable-Phenotype (%)” value [4] was 5% and 8%. For the same compound, the “Population Mitochondria Different-Phenotype (%)” value [4] was 1% and 2%, the “Population Mitotic Cells (%)” value [4] was 13% and 0% and the “Population Normal (%)” value [4] was 97% and 98%. The “Population Pyknosed Nuclei (%)” value [4] was 9%, the “Population Tubulin-Different-Phenotype (%)” value [4] was 4% and 3% and the “Total Cell Count” value [4] was 319 and 124. For the same compound, the “Population Apoptotic (%)” value [5] was 91% and 87%, the “Population Fragmented Nuclei (%)” value [5] was 13% and 19% and the “Population Healthy Nuclei (%)” value [5] was 76% and 71%. For the same compound, the “Population Hoechst High Intensity Objects (%)” value [5] was 7% and 5%, the “Population Membrane Permeable-Phenotype (%)” value [5] was 3% and the “Population Mitochondria Different-Phenotype (%)” value [5] was 2% and 3%. For the same compound, the “Population Mitotic Cells (%)” value [5] was 8% and 12%, the “Population Normal (%)” value [5] was 92% and 94% and the “Population Pyknosed Nuclei (%)” value [5] was 9% and 8%. The “Population Tubulin-Different-Phenotype (%)” value [5] was 1% and 6%, the “Total Cell Count” value [5] was 394 and 192 and the “Population Apoptotic (%)” value [6] was 91% and 95%. The “Population Fragmented Nuclei (%)” value [6] was 20% and 15%, the “Population Healthy Nuclei (%)” value [6] was 70% and 72% and the “Population Hoechst High Intensity Objects (%)” value [6] was 2% and 0%. For the same compound, the “Population Membrane Permeable-Phenotype (%)” value [6] was 5% and 9%, the “Population Mitochondria Different-Phenotype (%)” value [6] was 0% and 3% and the “Population Mitotic Cells (%)” value [6] was 8% and 4%. The “Population Normal (%)” value [6] was 97% and 99%, the “Population Pyknosed Nuclei (%)” value [6] was 8% and 12% and the “Population Tubulin-Different-Phenotype (%)” value [6] was 3% and 5%. For the same compound, the “Total Cell Count” value [6] was 427 and 175.
C[C@@H]1CC(=O)Nc2cccc(-c3ccc4c(c3)c(-c3cnn(C)c3)nn4C)c2N1 was tested, and the “Population Apoptotic (%)” value [1] was 92% and 88%, the “Population Fragmented Nuclei (%)” value [1] was 20% and 16% and the “Population Healthy Nuclei (%)” value [1] was 73% and 75%. For the same compound, the “Population Hoechst High Intensity Objects (%)” value [1] was 1%, the “Population Membrane Permeable-Phenotype (%)” value [1] was 7% and 5% and the “Population Mitochondria Different-Phenotype (%)” value [1] was 4% and 2%. The “Population Mitotic Cells (%)” value [1] was 7% and 11%, the “Population Normal (%)” value [1] was 98% and the “Population Pyknosed Nuclei (%)” value [1] was 6% and 7%. The “Population Tubulin-Different-Phenotype (%)” value [1] was 6% and 2%, the “Total Cell Count” value [1] was 233 and 116 and the “Population Apoptotic (%)” value [2] was 86% and 33%. For the same compound, the “Population Fragmented Nuclei (%)” value [2] was 29% and 21%, the “Population Healthy Nuclei (%)” value [2] was 58% and 74% and the “Population Hoechst High Intensity Objects (%)” value [2] was 2% and 1%. The “Population Membrane Permeable-Phenotype (%)” value [2] was 11% and 7%, the “Population Mitochondria Different-Phenotype (%)” value [2] was 11% and 7% and the “Population Normal (%)” value [2] was 97% and 98%. The “Population Pyknosed Nuclei (%)” value [2] was 12% and 4%, the “Population Tubulin-Different-Phenotype (%)” value [2] was 8% and the “Population Apoptotic (%)” value [3] was 95% and 100%. The “Population Fragmented Nuclei (%)” value [3] was 20% and 22%, the “Population Healthy Nuclei (%)” value [3] was 71% and 74% and the “Population Hoechst High Intensity Objects (%)” value [3] was 2% and 1%. The “Population Membrane Permeable-Phenotype (%)” value [3] was 5% and 1%, the “Population Mitochondria Different-Phenotype (%)” value [3] was 2% and 1% and the “Population Mitotic Cells (%)” value [3] was 4% and 0%. For the same compound, the “Population Normal (%)” value [3] was 97% and 98%, the “Population Pyknosed Nuclei (%)” value [3] was 7% and 4% and the “Population Tubulin-Different-Phenotype (%)” value [3] was 2% and 0%. For the same compound, the “Total Cell Count” value [3] was 294 and 152, the “Population Apoptotic (%)” value [4] was 90% and 83% and the “Population Fragmented Nuclei (%)” value [4] was 24% and 15%. The “Population Healthy Nuclei (%)” value [4] was 63% and 78%, the “Population Hoechst High Intensity Objects (%)” value [4] was 4% and 1% and the “Population Membrane Permeable-Phenotype (%)” value [4] was 7% and 6%. The “Population Mitochondria Different-Phenotype (%)” value [4] was 6% and 1%, the “Population Mitotic Cells (%)” value [4] was 10% and 16% and the “Population Normal (%)” value [4] was 95% and 98%. The “Population Pyknosed Nuclei (%)” value [4] was 11% and 6%, the “Population Tubulin-Different-Phenotype (%)” value [4] was 3% and 4% and the “Total Cell Count” value [4] was 266 and 97. For the same compound, the “Population Apoptotic (%)” value [5] was 100%, the “Population Fragmented Nuclei (%)” value [5] was 19% and 13% and the “Population Healthy Nuclei (%)” value [5] was 73% and 77%. The “Population Hoechst High Intensity Objects (%)” value [5] was 1%, the “Population Membrane Permeable-Phenotype (%)” value [5] was 4% and 2% and the “Population Mitochondria Different-Phenotype (%)” value [5] was 2%. For the same compound, the “Population Mitotic Cells (%)” value [5] was 0%, the “Population Normal (%)” value [5] was 98% and the “Population Pyknosed Nuclei (%)” value [5] was 6% and 8%. The “Population Tubulin-Different-Phenotype (%)” value [5] was 3% and 2%, the “Total Cell Count” value [5] was 437 and 224 and the “Population Apoptotic (%)” value [6] was 100%. For the same compound, the “Population Fragmented Nuclei (%)” value [6] was 28% and 23%, the “Population Healthy Nuclei (%)” value [6] was 65% and 71% and the “Population Hoechst High Intensity Objects (%)” value [6] was 3% and 4%. For the same compound, the “Population Membrane Permeable-Phenotype (%)” value [6] was 8% and 3%, the “Population Mitochondria Different-Phenotype (%)” value [6] was 3% and 0% and the “Population Mitotic Cells (%)” value [6] was 0%. For the same compound, the “Population Normal (%)” value [6] was 96% and 95%, the “Population Pyknosed Nuclei (%)” value [6] was 5% and 4% and the “Population Tubulin-Different-Phenotype (%)” value [6] was 5% and 3%. For the same compound, the “Total Cell Count” value [6] was 394 and 149.
